In ChEMBL document CHEMBL4680102, “Design, Synthesis, and Biological Activity of Substrate Competitive SMYD2 Inhibitors” (J Med Chem, 2016):
Values after ≈ are worked out from the molar mass of the structure shown. Active and inactive are the calls of the source. No cut-off for these calls is given here.

Key:
[1] = biological target: T1, N-lysine methyltransferase SMYD2 (Homo sapiens, UniProt Q9NRG4); assay: Inhibition of SMYD2 (unknown origin)
[2] = Unbound fraction in human plasma by equilibrium dialysis; assay type: ADME, cell-free
How it was run: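 Human plasma, compound added from DMSO stock; fraction unbound (fu%) by equilibrium dialysis.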

[3] = Solubility of compound in 0.1 M phosphate buffer at pH 7.4 at 25 degC after 24 hrs; assay type: physicochemical
How it was run: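 Solid sample shaken 24 h in 0.1 M phosphate buffer, pH 7.4, 25 °C.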

[4] = biological target: T1, N-lysine methyltransferase SMYD2; assay: Inhibition of SMYD2 (unknown origin) expressed in human U2OS cells assessed as reduction in monomethylated p53 levels incubated for 24 hrs by immunofluorescence assay; assay type: cell-based
How it was run: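 U2OS plated 8,000 cells/well, transfected (Fugene) with FLAG-tagged wild-type SMYD2 construct. Compound from DMSO in media (final DMSO 0.2%), 24 h. Cells PFA-fixed, stained with anti-FLAG (1:800), polyclonal anti-monomethyl p53 K370 peptide antibody (1:1000) and DAPI, then imaged. IC50 from fluorescent intensity per cell for methylation; DAPI count gave the cell-count IC50.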

[5] = Intrinsic clearance in human liver microsomes; assay type: ADME, Microsome; settings: read-out: CLH
[6] = Intrinsic clearance in human liver microsomes; settings: read-out: CLH
[7] = Distribution coefficient, logD of compound; assay type: physicochemical; settings: octanol/water
[8] = biological target: T1, N-lysine methyltransferase SMYD2; assay: Binding affinity to SMYD2 (unknown origin) by ITC assay
How it was run: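 Microcal ITC at 23 °C in 25 mM Tris pH 8.5, 50 mM NaCl, 2% DMSO. Cell held ~15 µM SMYD2; syringe 200 µM compound. Eight 4 µL injections gave a final compound:protein molar ratio of ~1.4:1.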

[9] = biological target: T1, N-lysine methyltransferase SMYD2; assay: Ratio of IC50 for SMYD2 (unknown origin) to IC50 for inhibition of SMYD2 (unknown origin) expressed in human U2OS cells; assay type: cell-based
HCT-116 [10] = assay: Antiproliferative activity against human HCT-116 cells deficient in p53 gene assessed as reduction in cell viability at 0.03 to 30 uM incubated for 72 hrs by Alamar blue based assay; assay type: functional; settings: dose 0.03-30 µM
How it was run: (§1)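 Matched p53 wild-type/deficient pairs (HCT116 p53+/+ and p53-/-; RKO-neo and RKO-E6a) seeded in triplicate, attached overnight. Media replaced with DMSO control or compound media, 0.03 to 30 µM, 72 h. Viability read as fluorescence after AlamarBlue incubation. Triplicate in two separate experiments; mean ±SEM.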

RKOE6 = assay: Antiproliferative activity against human RKOE6 cells assessed as reduction in cell viability at 0.03 to 30 uM incubated for 72 hrs by Alamar blue based assay; assay type: functional; settings: dose 0.03-30 µM; how it was run: as §1
RKO = assay: Antiproliferative activity against human RKO cells assessed as reduction in cell viability at 0.03 to 30 uM incubated for 72 hrs by Alamar blue based assay; assay type: functional; settings: dose 0.03-30 µM; how it was run: as §1
HCT-116 [11] = assay: Antiproliferative activity against human HCT-116 cells contains wild-type p53 gene assessed as reduction in cell viability at 0.03 to 30 uM incubated for 72 hrs by Alamar blue based assay; assay type: functional; settings: dose 0.03-30 µM; how it was run: as §1

T1 sequence (Q9NRG4 whole entry): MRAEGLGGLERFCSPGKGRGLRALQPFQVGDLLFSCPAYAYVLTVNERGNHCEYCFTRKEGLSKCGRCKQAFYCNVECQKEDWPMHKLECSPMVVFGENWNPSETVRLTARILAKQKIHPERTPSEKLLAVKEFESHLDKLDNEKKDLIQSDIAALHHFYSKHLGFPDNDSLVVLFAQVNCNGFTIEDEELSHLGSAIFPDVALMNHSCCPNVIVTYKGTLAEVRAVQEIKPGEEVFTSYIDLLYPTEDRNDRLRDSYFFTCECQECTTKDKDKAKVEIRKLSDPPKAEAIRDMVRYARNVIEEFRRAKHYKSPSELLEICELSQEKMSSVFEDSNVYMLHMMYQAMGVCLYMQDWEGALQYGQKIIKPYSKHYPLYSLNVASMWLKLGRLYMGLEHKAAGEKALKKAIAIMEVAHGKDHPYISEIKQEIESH

Row | SMILES | IC50 [1] | fraction unbound [2] | solubility at 24 h [3] | EC50 [4] | also measured
1 | O=C(NCCCN1CCCC1)c1cc(-c2ccccc2Cl)nc2[nH]ncc12 | 8 µM |  |  |  | 
2 | O=C(NCCCN1CCCC1)c1ccnc(-c2ccccc2N2CCN(CCc3ccc(Cl)cc3)CC2)c1 | 0.305 µM | 0.13 | > 1000 µM | 1.62 µM | 
3 | Cc1cccc(CCN2CCN(c3ccccc3-c3cccc(C(=O)NCCCN4CCCC4)c3)CC2)c1 | 0.211 µM | 0.053 | 722 µM (≈ 369 µg/mL) | 4.14 µM | microsomal CLint [5]: 35 µL/min/mg
4 | O=C(NCCCN1CCCC1)c1cccc(-c2ccccc2N2CCN(CCc3ccc(Cl)c(Cl)c3)CC2)c1 | 0.165 µM | < 0.01 | 34 µM (≈ 19.2 µg/mL) | 3.23 µM | microsomal CLint [5]: 68 µL/min/mg
5 | Cc1ccccc1-c1cc(C(=O)NCCCN2CCOCC2)c2cn[nH]c2n1 | 41.3 µM |  |  |  | 
6 | Cc1cccc(CCN2CCN(c3ccccc3-c3cc(C#N)cc(C(=O)NCCCN4CCCC4)c3)CC2)c1 | 0.031 µM | 0.023 | 588 µM (≈ 315 µg/mL) | 1.21 µM | microsomal CLint [5]: 43 µL/min/mg
7 | N#Cc1cc(C(=O)NCCCN2CCCC2)cc(-c2ccccc2N2CCN(CCc3c[nH]c4ccccc34)CC2)c1 | 0.028 µM | 0.038 | 396 µM (≈ 222 µg/mL) | 0.27 µM | microsomal CLint [5]: 21 µL/min/mg
8 | CNCCCNC(=O)c1cc(-c2ccccc2C)nc2[nH]ncc12 | > 83 µM |  |  |  | 
9 | Cc1ccccc1-c1cc(C(=O)NCCCN2CCCC2)c2cn[nH]c2n1 | 5.6 µM | 0.43 | > 1000 µM |  | microsomal CLint [6]: 92 µL/min/mg; logD [7]: 1.19; Kd [8]: 1.73 µM
10 | Cc1ccccc1-c1cc(C(=O)NCCCN(C)C)c2cn[nH]c2n1 | > 61 µM |  |  |  | 
11 | COc1cccc(CCN2CCN(c3ccccc3-c3cc(C(=O)NCCCN4CCCC4)ccn3)CC2)c1 | 0.44 µM | 0.41 | > 1000 µM | 1.22 µM | 
12 | O=C(NCCCN1CCCC1)c1cccc(-c2ccccc2N2CCN(CCc3c[nH]c4ccccc34)CC2)c1 | 0.041 µM | 0.033 | 246 µM (≈ 132 µg/mL) | 3.46 µM | microsomal CLint [5]: 16 µL/min/mg
13 | O=C(NCCCN1CCCC1)c1cccc(-c2ccccc2N2CCN(CCc3ccc(Cl)cc3)CC2)c1 | 0.114 µM | 0.012 | 332 µM (≈ 176 µg/mL) | 3.12 µM | microsomal CLint [5]: 30 µL/min/mg
14 | CCc1ccccc1-c1cc(C(=O)NCCCN2CCCC2)c2cn[nH]c2n1 | 8.4 µM |  |  |  | 
15 | O=C(NCCCN1CCCC1)c1ccnc(-c2ccccc2N2CCN(CCc3c[nH]c4ccccc34)CC2)c1 | 0.062 µM | 0.34 | 923 µM (≈ 495 µg/mL) | 5.61 µM | 
16 | Cc1ccccc1-c1cccc(C(=O)NCCCN2CCCC2)c1 | 17.4 µM |  |  |  | 
17 | CN(CCCN1CCCC1)C(=O)c1cc(-c2ccccc2Br)nc2[nH]ncc12 | 7.3 µM |  |  |  | 
18 | NCC1(C(=O)Nc2ccc(Cl)cc2)CCN(c2ncnc3[nH]nc(C4CC4)c23)CC1 |  |  |  |  | Activity [8]: Active
19 | Cc1ccccc1-c1cc(C(=O)NCCCN2CCC(N3CCCCC3)CC2)c2cn[nH]c2n1 | 19.6 µM |  |  |  | 
20 | COc1cc(C(=O)NCCCN2CCCC2)cc(-c2ccccc2C)c1 | 22.1 µM |  |  |  | 
21 | O=C(NCCCN1CCCC1)c1cccc(-c2ccccc2N2CCN(CCc3ccccc3)CC2)c1 | 0.339 µM | 0.08 | 851 µM (≈ 423 µg/mL) | 4.91 µM | microsomal CLint [5]: 30 µL/min/mg
22 | O=C(NCCCN1CCCC1)c1cncc(-c2ccccc2OC2CN(CCc3ccc(Cl)c(Cl)c3)C2)c1 | 0.012 µM | 0.11 | > 1000 µM | > 24 µM | microsomal CLint [6]: 33.5 µL/min/mg; logD [7]: 2.4
23 | CCOc1cccc(C(=O)NC2CC3(CCNCC3)c3ccccc32)c1 (stereo not drawn) |  |  |  |  | Activity [8]: Active
24 | CCn1cncc1CN1CCc2[nH]c(=O)cc(-c3ccc(Cl)cc3)c2C1 |  |  |  |  | Activity [8]: Active

Now from value to molecule, other results behind:

Row | IC50 [1] | fraction unbound [2] | solubility at 24 h [3] | EC50 [4] | SMILES | also measured
25 | 12.1 µM |  |  |  | Cc1ccccc1-c1cc(C(=O)NCC(O)CN2CCCC2)c2cn[nH]c2n1 (stereo not drawn) | 
26 | 0.038 µM | 0.011 | 393 µM (≈ 223 µg/mL) | 0.45 µM | O=C(NCCCN1CCCC1)c1cncc(-c2ccccc2N2CCN(CCc3ccc(Cl)c(Cl)c3)CC2)c1 | 
27 | 14.5 µM |  |  |  | COc1ccccc1-c1cc(C(=O)NCCCN2CCCC2)c2cn[nH]c2n1 | 
28 | 0.12 µM | 0.014 | 790 µM (≈ 448 µg/mL) | 5.57 µM | O=C(NCCCN1CCCC1)c1ccnc(-c2ccccc2N2CCN(CCc3ccc(Cl)c(Cl)c3)CC2)c1 | 
29 | 17.7 µM |  |  |  | CNc1cc(C(=O)NCCCN2CCCC2)cc(-c2ccccc2C)n1 | 
30 | 9.9 µM |  |  |  | COc1cc(C(=O)NCCCN2CCCC2)cc(-c2ccccc2C)n1 | 
31 | 0.138 µM | < 0.01 | 34 µM (≈ 20.1 µg/mL) | 0.425 µM | N#Cc1cc(C(=O)NCCCN2CCCC2)cc(-c2ccccc2N2CCN(CCc3ccc(Cl)c(Cl)c3)CC2)c1 | microsomal CLint [5]: 73 µL/min/mg; Ratio IC50 [9]: > 2; Activity (HCT-116 [10]): Active; Activity (RKOE6): Active; Activity (RKO): Active; Activity (HCT-116 [11]): Active; IC50 [4]: 0.67 µM
32 | 0.017 µM | 0.17 | 858 µM (≈ 461 µg/mL) | 1.02 µM | O=C(NCCCN1CCCC1)c1cncc(-c2ccccc2N2CCN(CCc3c[nH]c4ccccc34)CC2)c1 | Ratio IC50 [9]: > 2; Activity (HCT-116 [10]): Active; Activity (RKOE6): Active; Activity (RKO): Active; Activity (HCT-116 [11]): Active; IC50 [4]: 2.43 µM
33 | 8.9 µM |  |  |  | Cc1ccccc1-c1cc(C(=O)NCCCN2CCCC2)c2c(C)n[nH]c2n1 | 
34 | 0.065 µM | < 0.01 | 174 µM (≈ 106 µg/mL) | 0.549 µM | O=C(NCCCN1CCCC1)c1cc(-c2ccccc2N2CCN(CCc3ccc(Cl)c(Cl)c3)CC2)nc2[nH]ncc12 | microsomal CLint [6]: > 300 µL/min/mg; logD [7]: > 3.5
35 | 7.3 µM |  |  |  | Cc1ccccc1-c1cc(C#N)cc(C(=O)NCCCN2CCCC2)c1 | 
36 | 0.059 µM | 0.073 | 602 µM (≈ 332 µg/mL) | 2.69 µM | COc1cccc(CCN2CCN(c3ccccc3-c3cc(C#N)cc(C(=O)NCCCN4CCCC4)c3)CC2)c1 | microsomal CLint [5]: 74 µL/min/mg
37 | 13.5 µM |  |  |  | Cc1ccccc1-c1cc(C(=O)NCCCN2CCCCC2)c2cn[nH]c2n1 | 
38 | 1.05 µM | 0.34 | > 1000 µM | 2.44 µM | COc1ccc(CCN2CCN(c3ccccc3-c3cc(C(=O)NCCCN4CCCC4)ccn3)CC2)cc1 | 
39 | 3.6 µM |  |  |  | Cc1ccccc1-c1cc(C(=O)NCC(Cc2ccccc2)CN2CCCC2)c2cn[nH]c2n1 (stereo not drawn) | 
40 | 0.273 µM | 0.1 | 815 µM (≈ 429 µg/mL) | 3.5 µM | COc1cccc(CCN2CCN(c3ccccc3-c3cccc(C(=O)NCCCN4CCCC4)c3)CC2)c1 | microsomal CLint [5]: 36 µL/min/mg
41 | 13.3 µM |  |  |  | Cc1ccccc1-c1cc(C(=O)NCCCN2CCCC2)c2c(C3CC3)n[nH]c2n1 | 
42 | 16.9 µM |  |  |  | Cc1ccccc1-c1cc(C(=O)N2CCC(N3CCCCC3)CC2)c2cn[nH]c2n1 | 
43 | 8.8 µM |  |  |  | Cc1ccccc1-c1cc(C(=O)NCCCN2CCCC2)ccn1 | 
44 | 16.8 µM |  |  |  | O=C(NCCCN1CCCC1)c1cc(-c2ccccc2F)nc2[nH]ncc12 | 
45 | 0.039 µM | 0.14 | 915 µM (≈ 483 µg/mL) | 5.76 µM | COc1cccc(CNC2CCN(c3ccccc3-c3cncc(C(=O)NCCCN4CCCC4)c3)CC2)c1 | microsomal CLint [6]: 28 µL/min/mg; logD [7]: 1.9
